Results taken from publication PMC3979583 (ACS medicinal chemistry letters, 2013).
Read-outs that look alike come from different tables or passages of the source.

How the values were obtained:
Type in all cases: cell-based
human CB2 receptors = human CB2 receptors (Homo sapiens, UniProt P34972)
cytotoxicity assay = conditions: 5 μM
[1] = test system: osteoclast (OCL) formation; test: osteoclast; conditions: mouse bone marrow mononuclear cells, RANKL plus MCSF
Summary of the method: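 Test compound was given at concentrations including 0.1, 1 and 5 μM, alongside a vehicle control. The read-out was inhibition of osteoclastogenesis, expressed as percent suppression of osteoclast formation. Each experiment was run in triplicate, and data were reported as means ± standard deviation.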

Chain of human CB2 receptors (P34972 whole entry): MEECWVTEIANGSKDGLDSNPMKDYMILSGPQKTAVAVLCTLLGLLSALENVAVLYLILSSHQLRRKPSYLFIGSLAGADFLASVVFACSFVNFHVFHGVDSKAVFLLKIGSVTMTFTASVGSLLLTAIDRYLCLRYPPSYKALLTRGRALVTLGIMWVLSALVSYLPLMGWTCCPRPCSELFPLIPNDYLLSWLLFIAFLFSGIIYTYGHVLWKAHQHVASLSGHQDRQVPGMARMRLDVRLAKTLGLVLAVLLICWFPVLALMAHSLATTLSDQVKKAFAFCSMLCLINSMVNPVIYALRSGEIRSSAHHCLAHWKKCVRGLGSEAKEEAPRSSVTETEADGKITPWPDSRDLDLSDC

functional behaviour at CB2 receptor (human CB2 receptors; based on LANCE signal change) | Compound | functional behaviour at CB2 receptor (human CB2 receptors) | cytotoxic effects (cytotoxicity assay) | inhibition of osteoclastogenesis (in words) [1]
– | CCN(CC)c1ccc(CN(c2ccccc2)S(=O)(=O)c2ccc(C)cc2)cc1 [Compound 34] | behaved as CB2 receptor inverse agonists | without showing any cytotoxic effects | great inhibition of osteoclastogenesis
behaved as CB2 receptor inverse agonists | COc1ccc(S(=O)(=O)N(Cc2ccc(N3CCCCC3)cc2)c2ccccc2)cc1 [Compound 47] | – | – | –
behaved as CB2 receptor inverse agonists | CCN(CC)c1ccc(CN(c2ccccc2)S(=O)(=O)c2ccc(OC)cc2)cc1 [Compound 39] | – | – | great inhibition of osteoclastogenesis
behaved as CB2 receptor inverse agonists | CCN(CC)c1ccc(CN(c2ncc(C)s2)S(=O)(=O)c2ccc(OC)cc2)cc1 [Compound 45] | – | – | great inhibition of osteoclastogenesis
